This note sets out measurements from ChEMBL document CHEMBL4145455, “Design, synthesis and evaluation of novel phenyl propionamide derivatives as non-nucleoside hepatitis B virus inhibitors” (Eur J Med Chem, 2018).

pEC50, pIC50: −log10 of the molar value. A value given as a limit tells only on which side of the number the result lay.

Series [1] in a line: Cytotoxicity against human HepG2(2.2.15) cells assessed as reduction in cell viability after 72 hrs by MTT assay. The series is classed as cell-based. The procedure, abridged:
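Confluent HepG2 2.2.15 cells exposed to graded compound concentrations for 72 h alongside untreated controls on each plate; viability by MTT uptake, absorbance 490 nm relative to untreated cells; CC50 = concentration killing 50% of cells. Three replicates.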
(Formazan colour is commonly taken as a measure of viable cells.)

Series [2] has as its system Hepatitis B virus. Nature of the series: Antiviral activity against HBV infected in human HepG2(2.2.15) cells assessed as inhibition of viral DNA replication at 20 uM after 6 days by RT-PCR method relative to control. The following applies: HepG2 2.2.15, 144 h. Type of series: functional. The procedure, abridged:
(§1)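 HepG2 2.2.15 cells (stable HBV genome; DMEM, 10% FBS, G418 0.38 mg/mL) seeded 2×10^5/well, recovered 24 h, then compound in assay medium (single 20 or 4 μM, or dose series for IC50), medium changed every 2 days; after 6 days HBV DNA extracted and quantified by real-time PCR. Mean ± SD, ≥3 independent experiments in duplicate.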

In series [3] the test system is Hepatitis B virus. Nature of the series: Antiviral activity against HBV infected in human HepG2(2.2.15) cells assessed as inhibition of viral DNA replication after 6 days by RT-PCR method. The series is classed as functional, organism-based. The following applies: HepG2 2.2.15, 144 h. An outline of the steps: as §1
Series [4] in a line: Selectivity index, ratio of CC50 for human HepG2(2.2.15) cells to IC50 for antiviral activity against HBV infected in human HepG2(2.2.15) cells assessed as inhibition of viral DNA replication. Type of series: toxicity, cell-based. The following applies: read-out: Ratio CC50/IC50. The procedure, abridged: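 SI calculated as CC50 (72 h MTT, HepG2 2.2.15) divided by IC50 for inhibition of HBV DNA replication measured by real-time PCR.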

For series [5], the system named is Hepatitis B virus. Briefly: Antiviral activity against HBV infected in human […] cells assessed as inhibition of viral DNA replication at 100 uM after 72 hrs by RT-PCR method relative to control. The series is classed as functional. An outline of the steps: (§2)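 HepG2 cells (2×10^5/well) transfected overnight-plated, 24 h with plasmid carrying wild-type or rtL180M+rtM204V+rtT184L resistant HBV; after PBS wash, fresh medium with lamivudine 100 μM, entecavir 10 μM, or test compounds 1 μM (one at 10 μM) for 72 h; replicative intermediate HBV DNA measured by real-time PCR.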

Series [6] deals with Hepatitis B virus. Nature of the series: Antiviral activity against lamivudine/entecavir resistant HBV harboring reverse transcriptase L180M/M204V/T184L mutant infected in human […] after 72 hrs by RT-PCR method. Type of series: functional, organism-based. The procedure, abridged: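 HepG2 cells (2×10^5 per well) were plated, incubated overnight, then transiently transfected for 24 h with a plasmid carrying the full HBV genome with rtL180M + rtM204V + rtT184L. Medium was discarded, cells washed with PBS, then treated across a dose range in fresh medium for 72 h. Intracellular HBV DNA replicative intermediate was quantified by real-time PCR. IC50 is 50% inhibition of DNA replication.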

Series [7] in a line: Selectivity index, ratio of CC50 for human HepG2(2.2.15) cells to IC50 for antiviral activity against lamivudine/entecavir resistant HBV harboring reverse transcriptase L180M/M204V/T184L mutant infected in human HepG2(2.2.15) cells. Type of series: toxicity, cell-based. The settings on record: read-out: Ratio CC50/IC50. An outline of the steps: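 SI = CC50/IC50. CC50 comes from HepG2 2.2.15 cells grown to confluence and treated for 72 h, with MTT absorbance at 490 nm relative to untreated cells, in triplicate. IC50 comes from mutant-plasmid-transfected HepG2 cells treated for 72 h, with HBV DNA measured by real-time PCR.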

The subject of series [8] is Hepatitis B virus. Briefly: Antiviral activity against HBV infected in human HepG2(2.2.15) cells assessed as inhibition of intracellular viral pregenomic RNA expression at 1 uM after 6 days by TRIzol reagent based RT-PCR method relative to control. The series is classed as functional. The settings on record: HepG2 2.2.15, 144 h. The procedure, abridged: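 HepG2 2.2.15 cells at 6×10^5 per well treated 6 days at 1 μM; total cellular RNA extracted and intracellular HBV pgRNA quantified by real-time PCR.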

In series [9] the test system is Hepatitis B virus. Nature of the series: Antiviral activity against lamivudine/entecavir resistant HBV harboring reverse transcriptase L180M/M204V/T184L mutant infected in human HepG2 cells assessed as inhibition of viral DNA replication at 100 uM after 72 hrs by RT-PCR method relative to control. The settings on record: HepG2, 72 h.
Series [10] deals with Hepatitis B virus. Briefly: Antiviral activity against HBV infected in human […] cells assessed as inhibition of viral DNA replication at 1 uM after 72 hrs by RT-PCR method relative to control. Type of series: functional. An outline of the steps: as §2
Series [11] deals with Hepatitis B virus. Nature of the series: Antiviral activity against lamivudine/entecavir resistant HBV harboring reverse transcriptase L180M/M204V/T184L mutant infected in human […] cells assessed as inhibition of viral DNA replication at 1 uM after 72 hrs by RT-PCR method relative to control. The series is classed as functional. An outline of the steps:
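HepG2 cells (not 2.2.15) were transiently transfected for 24 h with a plasmid carrying the rtL180M + rtM204V + rtT184L mutant HBV genome, alongside wild-type. After a PBS wash, cells received a single concentration (1, 10 or 100 µM) in fresh medium for 72 h. HBV DNA replicative intermediate was measured by real-time PCR and compared with the wild-type group.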

The target in series [12] is T1, Protein P (Duck hepatitis B virus (strain Germany/DHBV-3) (DHBV)) (UniProt P0C691).
T1 sequence (whole entry): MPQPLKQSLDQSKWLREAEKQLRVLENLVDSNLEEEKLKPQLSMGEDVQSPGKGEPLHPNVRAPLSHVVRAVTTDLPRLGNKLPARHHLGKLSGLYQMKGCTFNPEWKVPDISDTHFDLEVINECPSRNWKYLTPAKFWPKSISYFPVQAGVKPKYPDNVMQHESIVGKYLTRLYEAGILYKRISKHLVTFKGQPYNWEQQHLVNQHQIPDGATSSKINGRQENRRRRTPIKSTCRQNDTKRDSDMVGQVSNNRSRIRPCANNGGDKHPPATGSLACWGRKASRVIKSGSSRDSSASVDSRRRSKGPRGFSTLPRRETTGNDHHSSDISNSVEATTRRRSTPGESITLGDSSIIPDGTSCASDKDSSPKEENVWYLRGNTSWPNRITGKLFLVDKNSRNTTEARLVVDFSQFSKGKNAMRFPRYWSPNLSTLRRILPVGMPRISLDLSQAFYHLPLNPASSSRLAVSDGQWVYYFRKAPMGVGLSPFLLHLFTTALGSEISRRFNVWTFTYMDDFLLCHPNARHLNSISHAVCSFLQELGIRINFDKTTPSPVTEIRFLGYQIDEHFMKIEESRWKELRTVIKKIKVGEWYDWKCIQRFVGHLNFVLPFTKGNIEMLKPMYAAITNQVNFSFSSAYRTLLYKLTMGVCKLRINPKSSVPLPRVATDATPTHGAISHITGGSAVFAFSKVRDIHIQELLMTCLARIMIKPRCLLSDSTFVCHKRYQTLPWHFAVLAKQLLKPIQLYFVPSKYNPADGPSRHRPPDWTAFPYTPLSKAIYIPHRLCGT
Briefly: (§3) Inhibition of DHBV reverse transcriptase polymerase activity expressed in reticulocyte system assessed as reduction in elongation of viral minus strand DNA in presence of [alpha32P]DNA. The procedure, abridged: (§4)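 DHBV polymerase expressed in vitro in reticulocyte lysate; reverse transcriptase activity followed as [α32P]-dNTP incorporation into viral minus-strand DNA, with or without increasing inhibitor concentrations.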

The next series addresses T2, Protein P (Duck hepatitis B virus (strain Germany/DHBV-3) (DHBV), UniProt P0C691).
T2 sequence (P0C691 whole entry): T1 sequence (whole entry)
The series is described as §3. The procedure, abridged:
as §4

Series [13] has as its system Hepatitis B virus. Briefly: Antiviral activity against HBV assessed as inhibition of viral DNA replication. Type of series: functional, organism-based. The procedure, abridged: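 HepG2 cells transiently transfected with wild-type HBV genome, or the rtL180M+rtM204V+rtT184L lamivudine/entecavir-resistant mutant, for 24 h, washed, then exposed in dose-dependent manner; after 72 h HBV DNA replicative intermediate extracted and quantified by real-time PCR. IC50 = concentration giving 50% inhibition of DNA replication; mean ± SD of at least three independent experiments, duplicate measurements.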

For orientation: CC50 means the concentration that lowers cell viability or growth by half. For orientation: inhibition means the percentage by which the read-out fell short of the control. As usually defined, the pIC50 is −log10 of the IC50, conventionally taken in molar units. As to `Nc1ccn([C@@H]2CS[C@H](CO)O2)c(=O)n1` [LAMIVUDINE], the CC50 at 72 h in [1] was above 100 µM. The inhibition at 20 µM in the series with Hepatitis B virus [2] was 92.7%. Further, the pIC50 with Hepatitis B virus [3] is above 7.00; with Hepatitis B virus [6], below 4.00. Moreover, the selectivity ratio was above 1000 in series [4] and below 1 in series [7]. In addition, the inhibition at 100 µM with Hepatitis B virus [5] came to 94.3%; in the series on Hepatitis B virus [9], 19.4%. Also, in the series on Hepatitis B virus [8], the inhibition at 1 µM amounted to 0.81%.

In general, pEC50 refers to −log10 of the EC50, conventionally taken in molar units. For `Cc1cccc(/C(Br)=C(/NC(=O)c2ccccc2)C(=O)N[C@H](CO)Cc2ccccc2)c1`, the cytotoxic concentration (CC50) at 72 h in [1] is above 100 µM. The inhibition at 20 µM in the series on Hepatitis B virus [2] was found to be 87.6%. In addition, the pIC50 was 6.34 with Hepatitis B virus [3] and 6.11 in the series on Hepatitis B virus [6]. In addition, the figures for the selectivity ratio in [4] and in series [7] were above 217 and above 130, respectively. Besides, the inhibition at 1 µM in the series with Hepatitis B virus [10] was 61.4%; in the series with Hepatitis B virus [11], 65.9%; in the series with Hepatitis B virus [8] it was 49.4%. Moreover, the inhibition result in [12] was “Dose-dependent effect”. Besides, on Protein P, the pEC50 is 4.47.

As to `CC(=O)OC[C@H](Cc1ccccc1)NC(=O)[C@H](Cc1ccccc1)NC(=O)c1ccccc1`, the 50% cytotoxic concentration (CC50) at 72 h in series [1] was above 100 µM. For the same compound, in the series with Hepatitis B virus [2], the inhibition at 20 µM came to 60.6%. In addition, in the series on Hepatitis B virus [13], the pIC50 is 4.95.
